In ChEMBL document CHEMBL1799999, “N-benzoylated phenoxazines and phenothiazines: synthesis, antiproliferative activity, and inhibition of tubulin polymerization” (J Med Chem, 2011):

Experiments:
K562 = test: Antiproliferative activity against human K562 cells after 48 hrs by hemocytometric analysis; format: functional, cell-based; conditions: K562, 48 h
How it was run: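 K562 cells in RPMI 1640 with 10% FBS at 37 °C/5% CO2, plated at 2 × 10^5 cells/mL. Compounds in DMSO/methanol 1:1, final vehicle 0.5%. Cells counted in a Neubauer hemocytometer after 48 h and expressed as % of untreated control. Triplicate wells, three experiments; IC50 by nonlinear regression.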

Tubulin = Tubulin (Sus scrofa, UniProt P02554+P02550); test: Inhibition of pig tubulin polymerization determined after 45 mins at 37 degC by turbidimetric analysis; format: protein assay
How it was run: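 Microtubule protein (80–90% tubulin with MAPs) from porcine brain, isolated by two cold/warm cycles. Buffer: 20 mM PIPES pH 6.8, 80 mM NaCl, 0.5 mM MgCl2, 1 mM EGTA, 1 mM DTT. Protein at 1.2 mg/mL (about 10 μM tubulin) with 0.6 mM GTP, 1% DMSO, 37 °C.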

Row | IC50 (K562) | IC50 (Tubulin) | SMILES
1 | 8 µM | – | COc1ccc(CC(=O)N2c3ccccc3Sc3ccc(Cl)cc32)cc1
2 | 0.28 µM | 2.53 µM | COc1ccc(C(=O)N2c3ccccc3S(=O)(=O)c3ccccc32)cc1
3 | 0.12 µM | 0.96 µM | COc1ccc(C(=O)N2c3ccccc3Oc3cccc(C#N)c32)cc1
4 | > 80 µM | 5.03 µM | O=C(c1ccc([N+](=O)[O-])cc1)N1c2ccccc2Oc2ccc(Cl)cc21
5 | 1.58 µM | 4.69 µM | COc1ccc(C(=O)N2c3ccccc3S(=O)(=O)c3ccc(OC)cc32)cc1
6 | > 75 µM | – | O=C(c1ccc(C(F)(F)F)cc1)N1c2ccccc2Oc2ccc(Cl)cc21
7 | 0.21 µM | 1.4 µM | COc1ccc(C(=O)N2c3ccccc3Sc3ccccc32)cc1O
8 | 4.81 µM | > 10 µM | COc1ccc(CC(=O)N2c3ccccc3Oc3ccccc32)cc1
9 | 0.84 µM | 0.87 µM | COc1ccc(C(=O)N2c3ccccc3Sc3ccc(Cl)cc32)cc1
10 | 0.49 µM | 2.39 µM | N#Cc1ccc2c(c1)Oc1ccccc1N2C(=O)c1ccc(Cl)cc1
11 | 0.42 µM | 9.39 µM | COc1ccc(C(=O)N2c3ccccc3[S+]([O-])c3ccccc32)cc1
12 | 0.16 µM | 2.7 µM | COc1ccc(C(=O)N2c3ccccc3Oc3ccc(C#N)cc32)cc1
13 | > 20 µM | – | COc1ccc(C(=O)CN2c3ccccc3Oc3ccc(Cl)cc32)cc1
14 | 0.3 µM | 8.4 µM | COc1ccc(C(=O)N2c3ccccc3[S+]([O-])c3ccccc32)cc1O
15 | 4.6 µM | > 10 µM | COc1ccc(C(=O)N2c3ccccc3Sc3ccc(C(F)(F)F)cc32)cc1
16 | 1.12 µM | 1.13 µM | O=C(c1ccc2c(c1)OCO2)N1c2ccccc2Oc2ccc(Cl)cc21
17 | 1.38 µM | 0.65 µM | COc1cccc(C(=O)N2c3ccccc3Oc3ccc(Cl)cc32)c1
18 | 0.55 µM | 1.1 µM | COc1ccc(CC(=O)N2c3ccccc3Oc3ccc(Cl)cc32)cc1
19 | 0.23 µM | 1.2 µM | N#Cc1ccc2c(c1)Oc1ccccc1N2C(=O)c1ccccc1
20 | > 30 µM | – | CC(=O)N1c2ccccc2Oc2ccc(Cl)cc21
21 | 0.8 µM | 1.05 µM | COc1ccc(C(=O)N2c3ccccc3S(=O)(=O)c3ccc(Cl)cc32)cc1
22 | > 25 µM | – | O=C(c1ccc(Br)cc1)N1c2ccccc2Oc2ccc(Cl)cc21

Second part, the molecule before the results:

Row | SMILES | IC50 (K562) | IC50 (Tubulin)
23 | O=C(c1ccccc1)N1c2ccccc2[S+]([O-])c2ccccc21 | > 30 µM | –
24 | O=C(c1ccccc1)N1c2ccccc2Sc2ccc(Cl)cc21 | > 30 µM | –
25 | COc1cc(C(=O)N2c3ccccc3Oc3ccc(Cl)cc32)cc(OC)c1OC | 24 µM | –
26 | O=C(c1ccccc1)N1c2ccccc2S(=O)(=O)c2ccc(Cl)cc21 | > 30 µM | –
27 | COc1cc(C(=O)N2c3ccccc3S(=O)(=O)c3ccc(Cl)cc32)cc(OC)c1OC | 4.2 µM | > 10 µM
28 | COc1cc(C(=O)N2c3ccccc3[S+]([O-])c3ccc(Cl)cc32)cc(OC)c1OC (stereo unspecified) | 35 µM | > 10 µM
29 | COc1cc(C(=O)N2c3ccccc3Sc3ccc(Cl)cc32)cc(OC)c1OC | 11 µM | > 10 µM
30 | N#Cc1ccc2c(c1)Oc1ccccc1N2 | > 10 µM | > 10 µM
31 | COc1cc(C(=O)N2c3ccccc3S(=O)(=O)c3ccccc32)cc(OC)c1OC | 2.6 µM | 2.46 µM
32 | COc1cc(C(=O)N2c3ccccc3[S+]([O-])c3ccccc32)cc(OC)c1OC | 8.03 µM | > 10 µM
33 | O=C(c1ccccc1)N1c2ccccc2[S+]([O-])c2ccc(Cl)cc21 (stereo unspecified) | > 30 µM | –
34 | O=C(c1ccccc1)N1c2ccccc2Sc2ccccc21 | > 30 µM | –
35 | O=C(c1ccccc1)N1c2ccccc2S(=O)(=O)c2ccccc21 | > 30 µM | –
36 | Clc1ccc2c(c1)Nc1ccccc1S2 | > 100 µM | –
37 | COc1ccc(C(=O)N2c3ccccc3Sc3ccccc32)cc1OCc1ccccc1 | > 30 µM | –
38 | c1ccc2c(c1)Nc1ccccc1S2 [PHENOTHIAZINE] | > 100 µM | –
